Screening data: PubChem BioAssay, Broad Institute
PGC1a acetyl inh: PGC1a acetylation modulation, inhibitor mode; 350,000 compounds, 0.17% hits; AID 651687; inhibition, % at 15.6 µM; U2OS PGC1a acetylation, AlphaScreen anti-acetyl-lysine; with virally co-expressed GCN5 acetyltransferase;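 active = every replicate shows inhibition of at least 40%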;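 also: 0% = neutral control wells and 100% = positive control wells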
AF4-AF9 inh: MLL-AF4/AF9 protein interaction inhibition. P42568. AlphaScreen, biotin-AF4 peptide binding to FLAG-AF9. inhibition, % at 10 µM. 350,000 compounds, 0.47% hits. AID 651704;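 active = every replicate reaching a set inhibition limit, whatever the replicate mean, cut at about 25% in these data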;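 also: 0% = plate neutral control median and 100% = total signal loss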
Target sequence (P42568 whole entry, looked up): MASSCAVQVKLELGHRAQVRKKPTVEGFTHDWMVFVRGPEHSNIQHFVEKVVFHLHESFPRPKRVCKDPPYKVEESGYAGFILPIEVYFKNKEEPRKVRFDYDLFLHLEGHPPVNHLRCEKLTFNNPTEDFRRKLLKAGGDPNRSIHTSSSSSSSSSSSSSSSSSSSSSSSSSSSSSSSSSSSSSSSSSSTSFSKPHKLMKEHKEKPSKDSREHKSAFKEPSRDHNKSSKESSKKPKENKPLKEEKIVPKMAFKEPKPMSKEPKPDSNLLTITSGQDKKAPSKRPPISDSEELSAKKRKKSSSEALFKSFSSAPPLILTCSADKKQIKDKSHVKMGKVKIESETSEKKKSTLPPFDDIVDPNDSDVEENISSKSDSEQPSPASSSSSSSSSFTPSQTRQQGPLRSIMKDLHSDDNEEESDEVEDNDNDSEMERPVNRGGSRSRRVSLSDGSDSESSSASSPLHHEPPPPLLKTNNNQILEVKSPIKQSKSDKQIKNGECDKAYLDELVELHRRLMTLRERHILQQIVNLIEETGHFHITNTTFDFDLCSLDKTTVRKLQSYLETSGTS
INS-1E GSIS act: GLuc luminescence reporter in INS-1E cells, primary screen for activators of glucose-dependent secretion of insulin. INS-1E GLuc reporter insulin secretion, 2-3 h. activation, % at 16.6 µM. 370,000 compounds, 0.61% hits. AID 743287;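 active = lowest replicate activation of at least 40%, so every replicate reaches that level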;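 also: 0% = median of neutral control wells and 100% = median of IBMX positive control wells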
EWS-Fli inh: blocks EWS/Fli oncoprotein-driven transcription; 350,000 compounds, 0.67% hits; AID 651661; inhibition, % at 12.6 µM; A673 NR0B1-luciferase reporter, viability-normalised;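 active = mean inhibition of at least 50% after viability correction, with every replicate also passing that limit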;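 also: firefly luciferase signal divided by Alamar Blue viability fluorescence both relative to DMSO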
Xi reactivation: X-chromosome reactivation activator; XiGFP mouse fibroblasts, % GFP-positive cells imaging, 3 d; cells co-treated with 5-aza-dC sensitizer; scaled so ellipticine positive control = 100%; activation, % at 7.58 µM; 360,000 compounds, 0.055% hits;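 active = mean normalized replicate activation at least 10% and every replicate at or above 10%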;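 also: 0% = median of on-plate neutral control wells and 100% = ellipticine 6 µM median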
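Schedule: 3 d treatment, 15 min room-temperature fixation; system: 68-5-11 XiGFP fibroblast line; buffer or medium: DMEM plus 5-aza-dC sensitizer; control set: ellipticine 6 µM positive control; compound: one concentration, pinned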
PAX8 reporter: PAX8 transcriptional activity inhibition | RMG-I TPO-luciferase reporter, SteadyGlo, 24 h | inhibition, % at 12.6 µM | 360,000 compounds, 1.2% hits;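 active = mean replicate inhibition at least 60% with every replicate also reaching 60%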;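 also: luciferase light reporting Pax8 driven TPO promoter activity; plate controls were median of neutral control wells for no effect and mitoxantrone controls for full effect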
DNA binding: binds DNA displacing acridine orange. salmon sperm DNA acridine orange fluorescence polarization. 640 compounds, 2% hits. shares compounds with EWS-Fli inh. AC35, µM (top dose mostly 68 µM), inactives show at the highest dose activity change, negative = DNA binding;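 active = fitted curve reaches a 35% signal fall AC35 below twice the sample's top valid tested dose, actives reach about 48 µM in these data; inactive = the rest, including activity in the rising direction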;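 also: lower polarization ratio signals compound binding to DNA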
* hit, by the source's call; . = no result given. Sampled rows, rich in hits. Any-hit rate of the full collection: about 2.1%.

SMILES | PGC1a acetyl inh | AF4-AF9 inh | INS-1E GSIS act | EWS-Fli inh | Xi reactivation | PAX8 reporter | DNA binding
N#CC1=C(N)Oc2cc(N)ccc2C1c1cccc(F)c1 (centres undefined) | -80.6 | -1.7 | 5.3 | 52.6* | 0.2 | 24.7 | -8.8%
NS(=O)(=O)c1ccc(Oc2ccc(S(N)(=O)=O)cc2)cc1 | 20.8 | 0.6 | 11.2 | -0.8 | 0.0 | 0.1 | .
C=C1C(=O)C=C[C@]2(C)C[C@@H]3OC(=O)[C@](C)(O)[C@H]3C[C@@H]12 | -177.8 | -8.3 | -13.9 | 65.3* | 0.0 | 67.2* | 14.9%
COc1cc2c(c(OC)c1OC)-c1ccc(NC(=O)c3ccc(F)cc3)c(=O)cc1[C@@H](NC(C)=O)CC2 | . | 5.1 | -11.8 | 42.9 | 0.8 | 0.3 | .
COCC(=O)N[C@H]1CC[C@H](CC(=O)NCc2ccc(Cl)cc2)O[C@@H]1CO | -0.1 | -1.2 | -0.6 | 0.1 | 1.4 | 5.7 | .
O=c1cc(CSc2ccc(Cl)cc2)nc(-c2ccccc2)[nH]1 | 0.1 | -1.7 | 13.9 | 14.1 | 0.0 | 9.3 | .
Cc1ccc(S(=O)(=O)N(C)C[C@H]2Oc3ccc(NC(=O)Nc4ccc(F)cc4)cc3CC(=O)N([C@H](C)CO)C[C@@H]2C)cc1 | 1.5 | 2.0 | -10.6 | -3.8 | -0.1 | -8.7 | .
Nc1nc(=S)c2ncn([C@@H]3O[C@H](CO)[C@@H](O)[C@H]3O)c2[nH]1 | 5.9 | -1.3 | 1.7 | 52.6* | 0.0 | 97.3* | -13.2%
COc1cc(/C=C/C(=O)CC(=O)/C=C/c2ccc(O)c(OC)c2)ccc1O | 1.1 | 9.7 | . | 72.8* | 0.0 | 26.2 | 40.2µM*
CCOC(=O)c1cc(CC)sc1NC(=O)COC(=O)c1ccccn1 | . | -17.8 | 39.5 | -0.3 | 0.4 | -28.6 | .
Nc1ncn([C@@H]2O[C@H](CO)[C@@H](O)[C@H]2O)c(=O)n1 | -2.4 | -2.2 | -9.4 | 62.2* | 7.9 | 21.1 | 8.2%
CCCCCCCCNC(C)C(O)c1ccc(SC(C)C)cc1 (centres undefined) | . | 5.5 | . | 58.8* | -0.1 | -5.8 | -6.5%
O=C1/C(=C\c2ccccc2)CN(C(=O)CCN2CCCCC2)C/C1=C/c1ccccc1 | . | -3.3 | -25.8 | 79.7* | -0.1 | -4.4 | 1.3%
COc1cccc(Sc2ccccc2/C=N/NC(N)=O)c1 | -9.9 | -4.1 | 2.1 | 53.8* | 0.0 | 31.7 | -13.7%
C[C@@H]1CN([C@@H](C)CO)C(=O)c2cc(NC(=O)NC3CCCCC3)ccc2O[C@@H](C)CCCCO[C@H]1CN(C)S(=O)(=O)c1cn(C)cn1 | -6.7 | -3.2 | 8.6 | 0.5 | 0.2 | -13.5 | .
COc1ccccc1C#Cc1ccc2c(c1)[C@H]1[C@H](CCN1S(=O)(=O)c1cccc(C)c1)[C@H](CO)N2 | -47.4 | -0.6 | 9.2 | -9.3 | 0.0 | 22.0 | .
COCCCNc1ccn2nc(-c3ccccc3)cc2n1 | . | -0.8 | 0.1 | 56.8* | 0.0 | 9.8 | -8.7%
COC(=O)C[C@@H]1CC[C@@H]2[C@@H](COc3ccc(NC(=O)Nc4ccc(C#N)cc4)cc3C(=O)N2C)O1 | 9.9 | -12.0 | -7.4 | 78.1* | 0.2 | -5.5 | 12.2%
COc1ccccc1CN1CC2(C1)[C@@H](c1ccccc1)[C@@H](CO)N2Cc1ccccc1 | . | . | -5.4 | . | -0.1 | . | .
COc1cc(/C=N/NC(=O)c2csc3c2CCCC3)cc(OC)c1O | . | -7.7 | -5.5 | 84.8* | -0.1 | -5.9 | -6.9%
CC(C)CN1CCC(=O)N([C@H](CN=[N+]=[N-])Cc2ccccc2)CC1 | -7.9 | -0.9 | -24.5 | 3.5 | 0.1 | -7.2 | .
CCC(=O)N1[C@H](CO)[C@H](c2ccc(-c3ccc(F)cc3)cc2)C12CN(C(C)=O)C2 | 4.9 | 2.0 | -9.4 | -3.7 | 0.1 | . | .
NC[C@@H]1O[C@H](C23CC4CC(CC(C4)C2)C3)Cc2c1ccc(O)c2O | 15.4 | 46.6* | . | 23.3 | 0.6 | 41.0 | .
Cc1nc(N)nc(N)c1/C=C/C(C)(C)c1ccc(Cl)cc1 | -7.1 | 2.7 | -26.5 | 58.9* | 0.1 | 67.6* | -6.4%
C(=N\Nc1ccc2ccccc2n1)/c1ccc2c(c1)OCCO2 | -2.1 | 11.1 | 33.2 | 85.9* | 0.2 | 73.0* | -13.9%
